Experimental data as given in ChEMBL document CHEMBL1138311, “Design and synthesis of novel and potent inhibitors of the type II transmembrane serine protease, matriptase, based upon the sunflower trypsin inhibitor-1” (J Med Chem, 2007).
Active and inactive are the calls of the source. The rule behind the calls is not given here.

Tests used:
[1] = Selectivity for human matriptase over bovine thrombin
Outline: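 Enzyme was preincubated with inhibitor before substrate addition. Matriptase substrate: t-Boc-Gln-Ala-Arg-AMC; thrombin substrate: N-tBoc-Leu-Arg-Arg-AMC. AMC release read at ex 360/em 480 nm over six to seven inhibitor concentrations. Ki from Dixon plots using two substrate concentrations.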

Prothrombin = Prothrombin (Bos taurus, UniProt P00735); test: (§1) Inhibition of bovine thrombin
Outline: (§2)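 Room-temperature fluorogenic assay in 100 mM Tris-HCl (pH 8.5) with 100 mg/mL BSA. Enzyme and inhibitor were preincubated, then N-tBoc-Leu-Arg-Arg-AMC substrate was added. Hydrolysis was followed by fluorescence (ex 360 nm, em 480 nm) at six to seven inhibitor concentrations. Ki was taken from Dixon plots of two data sets at different substrate concentrations.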

[2] = biological target: T1, Suppressor of tumorigenicity 14 protein (Homo sapiens, UniProt Q9Y5Y6); test: Inhibition of human matriptase
T1 sequence (Q9Y5Y6 whole entry): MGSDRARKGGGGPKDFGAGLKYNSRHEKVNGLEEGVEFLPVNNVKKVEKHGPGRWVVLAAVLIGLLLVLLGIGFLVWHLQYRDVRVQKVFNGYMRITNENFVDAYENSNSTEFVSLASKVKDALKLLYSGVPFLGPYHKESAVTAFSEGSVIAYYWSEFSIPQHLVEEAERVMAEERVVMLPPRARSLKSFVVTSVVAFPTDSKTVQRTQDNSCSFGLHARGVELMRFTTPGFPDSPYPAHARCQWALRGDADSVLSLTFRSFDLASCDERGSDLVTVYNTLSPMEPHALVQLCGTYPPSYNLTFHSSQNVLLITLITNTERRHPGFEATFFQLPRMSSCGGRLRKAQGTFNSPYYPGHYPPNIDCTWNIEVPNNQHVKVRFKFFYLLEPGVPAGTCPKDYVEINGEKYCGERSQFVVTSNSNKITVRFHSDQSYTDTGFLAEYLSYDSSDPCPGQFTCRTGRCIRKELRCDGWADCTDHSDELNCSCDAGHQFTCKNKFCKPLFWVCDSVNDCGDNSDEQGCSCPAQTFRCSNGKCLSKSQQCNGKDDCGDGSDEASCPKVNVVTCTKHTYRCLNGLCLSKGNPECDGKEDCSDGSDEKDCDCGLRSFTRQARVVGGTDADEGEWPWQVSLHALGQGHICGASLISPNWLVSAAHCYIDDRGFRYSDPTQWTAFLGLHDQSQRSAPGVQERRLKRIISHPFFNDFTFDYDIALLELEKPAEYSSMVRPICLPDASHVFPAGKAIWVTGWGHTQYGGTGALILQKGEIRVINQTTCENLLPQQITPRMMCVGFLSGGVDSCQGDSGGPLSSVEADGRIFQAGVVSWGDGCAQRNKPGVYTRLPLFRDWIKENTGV
Outline: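 Run at room temperature in 100 mM Tris-HCl (pH 8.5) with 100 mg/mL BSA. Enzyme and inhibitor were preincubated, then t-Boc-Gln-Ala-Arg-AMC was added and fluorescence read at ex 360 nm, em 480 nm over six to seven inhibitor concentrations. Ki came from Dixon plots at two substrate concentrations. A second format used purified matriptase with t-Boc-Gln-Ala-Arg-AFC in 100 mM Tris (pH 8.3) with BSA.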

Prothrombin (Bos taurus) = Prothrombin (Bos taurus) (UniProt P00735); test: as §1; outline: as §2

SMILES | Ratio Ki [1] | Ki (Prothrombin) | Ki [2] | Activity (Prothrombin (Bos taurus))
CC[C@H](C)[C@@H]1NC(=O)[C@@H]2CCCN2C(=O)[C@@H]2CCCN2C(=O)[C@H]([C@@H](C)CC)NC(=O)[C@H](CO)NC(=O)[C@H](CCCCN)NC(=O)[C@H]([C@@H](C)O)NC(=O)[C@@H]2CSSC[C@H](NC1=O)C(=O)N[C@@H](Cc1ccc(-c3ccccc3)cc1)C(=O)N1CCC[C@@H]1C(=O)N[C@@H](CC(=O)O)C(=O)NCC(=O)N[C@@H](CCCNC(=N)N)C(=O)N2 | 25.6 | 25.6 µM |  | 
CC[C@H](C)[C@@H]1NC(=O)[C@@H]2CCCN2C(=O)[C@@H]2CCCN2C(=O)[C@H]([C@@H](C)CC)NC(=O)[C@H](CO)NC(=O)[C@H](CCCCN)NC(=O)[C@H]([C@@H](C)O)NC(=O)[C@@H]2CSSC[C@H](NC1=O)C(=O)N[C@@H](Cc1ccccc1)C(=O)N1CCC[C@@H]1C(=O)N[C@@H](CC(=O)O)C(=O)NCC(=O)N[C@@H](Cc1ccc(NC(=N)N)cc1)C(=O)N2 | 1.8 | 164 µM |  | 
CC[C@H](C)[C@@H]1NC(=O)[C@@H]2CCCN2C(=O)[C@@H]2CCCN2C(=O)[C@H]([C@@H](C)CC)NC(=O)[C@H](CO)NC(=O)[C@H](CCCCN)NC(=O)[C@H]([C@@H](C)O)NC(=O)[C@@H]2CSCSC[C@H](NC1=O)C(=O)N[C@@H](Cc1ccccc1)C(=O)N1CCC[C@@H]1C(=O)N[C@@H](CC(=O)O)C(=O)NCC(=O)N[C@@H](CCCNC(=N)N)C(=O)N2 | 62.5 | 10 µM | 0.16 µM | 
CC[C@H](C)[C@@H]1NC(=O)[C@@H]2CCCN2C(=O)[C@@H]2CCCN2C(=O)[C@H]([C@@H](C)CC)NC(=O)[C@H](CO)NC(=O)[C@H](CCCCN)NC(=O)[C@H]([C@@H](C)O)NC(=O)[C@@H]2CSSC[C@H](NC1=O)C(=O)N[C@@H](Cc1c(F)c(F)c(F)c(F)c1F)C(=O)N1CCC[C@@H]1C(=O)N[C@@H](CC(=O)O)C(=O)NCC(=O)N[C@@H](CCCNC(=N)N)C(=O)N2 | 37.8 | 33.6 µM |  | 
CC[C@H](C)[C@@H]1NC(=O)[C@@H]2CCCN2C(=O)[C@@H]2CCCN2C(=O)[C@H]([C@@H](C)CC)NC(=O)[C@H](CO)NC(=O)[C@H](CCCNC(=N)N)NC(=O)[C@H]([C@@H](C)O)NC(=O)[C@@H]2CSSC[C@H](NC1=O)C(=O)N[C@@H](Cc1ccccc1)C(=O)N1CCC[C@@H]1C(=O)N[C@@H](CC(=O)O)C(=O)NCC(=O)N[C@@H](CCCNC(=N)N)C(=O)N2 | 0.18 | 0.86 µM |  | 
CC[C@H](C)[C@@H]1NC(=O)[C@@H]2CCCN2C(=O)[C@@H]2CCCN2C(=O)[C@H]([C@@H](C)CC)NC(=O)[C@H](CO)NC(=O)[C@H](CCCCN)NC(=O)[C@H]([C@@H](C)O)NC(=O)[C@@H]2CSSC[C@H](NC1=O)C(=O)N[C@@H](Cc1ccccc1)C(=O)N1CCC[C@@H]1C(=O)N[C@@H](CC(=O)O)C(=O)NCC(=O)N[C@@H](CCCNC(=N)N)C(=O)N2 | 50 |  |  | 
CC[C@H](C)[C@@H]1NC(=O)[C@@H]2CCCN2C(=O)[C@@H]2CCCN2C(=O)[C@H]([C@@H](C)CC)NC(=O)[C@H](CO)NC(=O)[C@H](CCCCCN)NC(=O)[C@H]([C@@H](C)O)NC(=O)[C@@H]2CSSC[C@H](NC1=O)C(=O)N[C@@H](Cc1ccccc1)C(=O)N1CCC[C@@H]1C(=O)N[C@@H](CC(=O)O)C(=O)NCC(=O)N[C@@H](CCCNC(=N)N)C(=O)N2 | 1.6 | 45.6 µM |  | 

Further lines, results first:

Ratio Ki [1] | Ki (Prothrombin) | Ki [2] | Activity (Prothrombin (Bos taurus)) | SMILES
37 | 827 µM |  |  | CC[C@H](C)[C@@H]1NC(=O)[C@@H]2CCCN2C(=O)[C@@H]2CCCN2C(=O)[C@H]([C@@H](C)CC)NC(=O)[C@H](CO)NC(=O)[C@H](CCCCN)NC(=O)[C@H]([C@@H](C)O)NC(=O)[C@@H]2CSSC[C@H](NC1=O)C(=O)N[C@@H](Cc1ccccc1)C(=O)N1CCC[C@@H]1C(=O)N[C@@H](CC(=O)O)C(=O)NCC(=O)N[C@@H](CCCNC(N)=O)C(=O)N2
0.38 | 40.4 µM |  |  | CC[C@H](C)[C@@H]1NC(=O)[C@@H]2CCCN2C(=O)[C@@H]2CCCN2C(=O)[C@H]([C@@H](C)CC)NC(=O)[C@H](CO)NC(=O)[C@H](CCCCN)NC(=O)[C@H]([C@@H](C)O)NC(=O)[C@H](CO)NC(=O)[C@H](CCCNC(=N)N)NC(=O)CNC(=O)[C@H](CC(=O)O)NC(=O)[C@H]2CCCN2C(=O)[C@H](Cc2ccccc2)NC(=O)[C@H](CO)NC1=O
 |  |  | inactive | CC[C@H](C)[C@@H]1NC(=O)[C@@H]2CCCN2C(=O)[C@@H]2CCCN2C(=O)[C@H]([C@@H](C)CC)NC(=O)[C@H](CO)NC(=O)[C@H](CCCN)NC(=O)[C@H]([C@@H](C)O)NC(=O)[C@@H]2CSSC[C@H](NC1=O)C(=O)N[C@@H](Cc1ccccc1)C(=O)N1CCC[C@@H]1C(=O)N[C@@H](CC(=O)O)C(=O)NCC(=O)N[C@@H](CCCNC(=N)N)C(=O)N2
36 | 16.3 µM |  |  | CC[C@H](C)[C@@H]1NC(=O)[C@@H]2CCCN2C(=O)[C@@H]2CCCN2C(=O)[C@H]([C@@H](C)CC)NC(=O)[C@H](CO)NC(=O)[C@H](CCCCN)NC(=O)[C@H]([C@@H](C)O)NC(=O)[C@@H]2CSSC[C@H](NC1=O)C(=O)N[C@@H](Cc1ccc3ccccc3c1)C(=O)N1CCC[C@@H]1C(=O)N[C@@H](CC(=O)O)C(=O)NCC(=O)N[C@@H](CCCNC(=N)N)C(=O)N2
8.9 | 7.63 µM |  |  | CC[C@H](C)[C@@H]1NC(=O)[C@@H]2CCCN2C(=O)[C@@H]2CCCN2C(=O)[C@H]([C@@H](C)CC)NC(=O)[C@H](CO)NC(=O)[C@H](CCCCN)NC(=O)[C@H]([C@@H](C)O)NC(=O)[C@@H]2CSSC[C@H](NC1=O)C(=O)N[C@@H](Cc1ccccc1)C(=O)N1CCC[C@@H]1C(=O)N[C@@H](CC(=O)O)C(=O)NCC(=O)N[C@@H](CCCCNC(=N)N)C(=O)N2
